According to ChEMBL document CHEMBL1127826, “Inhibitors of acyl-CoA:cholesterol acyltransferase (ACAT). 7. Development of a series of substituted N-phenyl-N'-[(1-phenylcyclopentyl)methyl]ureas with enhanced hypocholesterolemic activity” (J Med Chem, 1994):

Assays:
[1] = Solubility at pH 4.0; assay type: physicochemical; settings: buffer
[2] = Compound was evaluated for the distribution coefficient at pH 4.0; assay type: physicochemical; settings: octanol/water
[3] = Solubility at pH 7.4; assay type: physicochemical; settings: buffer
[4] = Compound was evaluated for the distribution coefficient at pH 7.4; assay type: physicochemical; settings: octanol/water, read-out: logD
[5] = Solubility at 0.1 N HCl; assay type: physicochemical; settings: read-out: S
[6] = Compound was evaluated for the distribution coefficient at pH 1.0; assay type: physicochemical; settings: octanol/water
Rattus norvegicus [7] = species: Rattus norvegicus; assay: Percent change in total cholesterol in peanut oil (5.5%)-, cholic acid (0.3%)-, Cholesterol (1.5%)-fed rats after a single dose.; assay type: functional
Method in brief: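 Male Sprague-Dawley rats (200-225 g), n=5-7/group, given a single oral dose at 4 p.m. as a suspension in 1.5% CMC/0.2% Tween-20 in water (50 mg/kg); controls received vehicle alone. The rats then had free access to chow with peanut oil, cholesterol and cholic acid. At 8 a.m. next day they were bled by cardiac puncture under ether, and serum total cholesterol was measured as % change versus controls (unpaired two-tailed t-test).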

Rattus norvegicus [8] = assay: Compound was evaluated in experiment 1 for High density lipoproteins at 3.0 (mg/kg) dose; assay type: functional
Method in brief: (§1)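 Chronic model in male Sprague-Dawley rats (200-225 g). Rats were fed chow with peanut oil 5.5%, cholesterol 1.5% and cholic acid ad libitum for 2 weeks. Test article was given by gavage once daily (morning) in the second week, as a CMC/Tween aqueous suspension. Blood was taken by cardiac puncture under ether 24 h after the last dose. Plasma total, HDL and nonHDL cholesterol were measured with an Abbott VP analyzer using dextran sulfate precipitation, reported as mg/dL and % change from control. Controls were cholesterol-fed rats and rats switched to chow in week 2.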

Rattus norvegicus [9] = assay: Compound was evaluated in experiment 1 for Change in total cholesterol at 1.0 (mg/kg) dose; assay type: functional; method in brief: as §1
Rattus norvegicus [10] = assay: Compound was evaluated in experiment 1 for non High density lipoproteins at 0.3 (mg/kg) dose; assay type: functional; method in brief: as §1
Rattus norvegicus [11] = assay: Compound was evaluated in experiment 1 for non High density lipoproteins at 10 (mg/kg) dose; assay type: functional; method in brief: as §1
Rattus norvegicus [12] = assay: Compound was evaluated in experiment 1 for Total cholesterol at 0.3 (mg/kg) dose; assay type: functional; design: unit not given beside the values; method in brief: as §1
Rattus norvegicus [13] = assay: Compound was evaluated in experiment 1 for non High density lipoproteins at 3.0(mg/kg) dose; assay type: functional; method in brief: as §1
Rattus norvegicus [14] = assay: Compound was evaluated in experiment 1 for Change in High density lipoproteins at 10 (mg/kg) dose; assay type: functional; method in brief: as §1
Rattus norvegicus [15] = assay: Compound was evaluated in experiment 1 for High density lipoproteins at 1.0 (mg/kg) dose; assay type: functional; method in brief: as §1
Rattus norvegicus [16] = assay: Compound was evaluated in experiment 1 for change in non High density lipoprotein at the doses at 1.0 (mg/kg) dose; assay type: functional; method in brief: as §1
Rattus norvegicus [17] = assay: Compound was evaluated in experiment 1 for change in non High density lipoprotein at the doses at 0.3 (mg/kg) dose; assay type: functional; method in brief: as §1
Rattus norvegicus [18] = assay: Compound was evaluated in experiment 1 for Change in High density lipoproteins at 1.0 (mg/kg) dose; assay type: functional; method in brief: as §1
Rattus norvegicus [19] = assay: Compound was evaluated in experiment 1 for change in non High density lipoprotein at the doses at 10 (mg/kg) dose; assay type: functional; method in brief: as §1
Rattus norvegicus [20] = assay: Compound was evaluated in experiment 2 for non High density lipoproteins at 30 (mg/kg) dose; assay type: functional
Method in brief: (§2)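 Male Sprague-Dawley rats (200-225 g) were fed chow with peanut oil (5.5%), cholesterol (1.5%) and cholic acid (0.5%) ad libitum for 2 weeks. During week 2 they were gavaged daily each morning with compound in aqueous CMC/Tween suspension. Controls were fed the cholesterol diet for 2 weeks, or switched to chow for week 2. Rats were bled by cardiac puncture under ether 24 h post-dose. Plasma HDL-C was measured after dextran sulfate precipitation, along with nonHDL-C. Values are given in mg/dL and as % change from control.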

Rattus norvegicus [21] = assay: Compound was evaluated in experiment 2 for change in non High density lipoprotein at the doses at 30 (mg/kg) dose; assay type: functional; method in brief: as §2
Rattus norvegicus [22] = assay: Compound was evaluated in experiment 1 for change in non High density lipoprotein at the doses at 3.0 (mg/kg) dose; assay type: functional; method in brief: as §1
Rattus norvegicus [23] = assay: Compound was evaluated in experiment 2 for Total cholesterol at 30 (mg/kg) dose; assay type: functional; method in brief: as §1
Rattus norvegicus [24] = assay: Compound was evaluated in experiment 1 for Change in total cholesterol at 3.0 (mg/kg) dose; assay type: functional; method in brief: as §1
[25] = Solubility at, 0.1 N HCl; assay type: physicochemical; settings: read-out: S
Rattus norvegicus [26] = assay: Compound was evaluated in experiment 2 for Change in total cholesterol at 30 (mg/kg) dose; assay type: functional; method in brief: as §1
Rattus norvegicus [27] = assay: Compound was evaluated in experiment 2 for High density lipoproteins at 30 (mg/kg) dose; assay type: functional; method in brief: as §1
Rattus norvegicus [28] = assay: Compound was evaluated in experiment 1 for Change in High density lipoproteins at 0.3 (mg/kg) dose; assay type: functional; method in brief: as §1
Rattus norvegicus [29] = assay: Compound was evaluated in experiment 1 for Total cholesterol at 3.0 (mg/kg) dose; assay type: functional; design: unit not given beside the values; method in brief: as §1
[30] = Solubility at, pH 4.0; assay type: physicochemical; settings: buffer, read-out: S
[31] = Solubility at, pH 7.4; assay type: physicochemical; settings: buffer, read-out: S
Rattus norvegicus [32] = assay: Compound was evaluated in experiment 1 for Total cholesterol at 1.0 (mg/kg) dose; assay type: functional; design: unit not given beside the values; method in brief: as §1
Rattus norvegicus [33] = assay: Compound was evaluated in experiment 1 for Change in total cholesterol at 0.3 (mg/kg) dose; assay type: functional; method in brief: as §1
Rattus norvegicus [34] = assay: Compound was evaluated in experiment 1 for Total cholesterol at 10 (mg/kg) dose; assay type: functional; design: unit not given beside the values; method in brief: as §1
Rattus norvegicus [35] = assay: Compound was evaluated in experiment 1 for Change in total cholesterol at 10 (mg/kg) dose; assay type: functional; method in brief: as §1
Rattus norvegicus [36] = assay: Compound was evaluated in experiment 1 for Change in High density lipoproteins at 3.0 (mg/kg) dose; assay type: functional; method in brief: as §1
Rattus norvegicus [37] = assay: Compound was evaluated in experiment 1 for non High density lipoproteins at 1.0 (mg/kg) dose; assay type: functional; method in brief: as §1
Rattus norvegicus [38] = assay: Compound was evaluated in experiment 2 for Change in High density lipoproteins at 30 (mg/kg) dose; assay type: functional; method in brief: as §1
Rattus norvegicus [39] = assay: Compound was evaluated in experiment 1 for High density lipoproteins at 0.3 (mg/kg) dose; assay type: functional; method in brief: as §1
Rattus norvegicus [40] = assay: Compound was evaluated in experiment 1 for High density lipoproteins at 10 (mg/kg) dose; assay type: functional; method in brief: as §1
Rattus norvegicus [41] = assay: Compound was evaluated for the percentage change in total cholesterol in peanut oil (5.5%)-cholic acid (0.3%)-cholesterol (1.5%)-fed rats at 30 mg/kg; assay type: functional
[42] = molecular target: T1, Acyl-CoA:cholesterol acyltransferase (Oryctolagus cuniculus, UniProt Q95214); assay: Tested for in vitro inhibition against Acyl coenzyme A:cholesterol acyltransferase of intestinal microsomes in cholesterol-fed rabbits; design: species or system Microsome
T1 sequence (Q95214 whole entry): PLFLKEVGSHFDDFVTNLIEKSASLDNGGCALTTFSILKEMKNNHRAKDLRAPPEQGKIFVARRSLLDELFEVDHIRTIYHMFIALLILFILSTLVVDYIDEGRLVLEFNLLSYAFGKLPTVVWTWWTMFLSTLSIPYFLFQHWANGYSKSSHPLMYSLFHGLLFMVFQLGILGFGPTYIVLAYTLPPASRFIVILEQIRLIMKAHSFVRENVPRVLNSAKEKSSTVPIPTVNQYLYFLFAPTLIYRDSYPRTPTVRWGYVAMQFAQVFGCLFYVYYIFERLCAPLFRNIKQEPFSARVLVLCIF
Method in brief: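 Microsomes were prepared from intestine of cholesterol-fed rabbits. ACAT activity was measured using [1-14C]oleoyl-CoA as substrate. Each determination was run in triplicate.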

Row | logD [4] | Structure (SMILES) | Delta TC (Rattus norvegicus [7]) [%] | HDL-C (Rattus norvegicus [8]) | Change TC (Rattus norvegicus [9]) [%] | Non-HDL-C (Rattus norvegicus [10]) | Non-HDL-C (Rattus norvegicus [11]) | TC (Rattus norvegicus [12]) | Non-HDL-C (Rattus norvegicus [13]) | Change HDL -C (Rattus norvegicus [14]) [%] | HDL-C (Rattus norvegicus [15]) | Change non HDL-C (Rattus norvegicus [16]) [%] | Change non HDL-C (Rattus norvegicus [17]) [%] | Change HDL -C (Rattus norvegicus [18]) [%] | Change non HDL-C (Rattus norvegicus [19]) [%] | Change non HDL-C (Rattus norvegicus [22]) [%] | Change TC (Rattus norvegicus [24]) [%] | Change HDL -C (Rattus norvegicus [28]) [%] | TC (Rattus norvegicus [29]) | TC (Rattus norvegicus [32]) | Change TC (Rattus norvegicus [33]) [%] | other results
1 | 5.59 | CC(C)c1cccc(C(C)C)c1NC(=O)NCC1(c2ccc(N(C)C)cc2)CCCC1 [NEVANIMIBE] | -65 |  |  |  |  |  |  |  |  |  |  |  |  |  |  |  |  |  |  | solubility [1]: < 10 µg/mL; logD [2]: 2.89; solubility [3]: < 10 µg/mL; solubility [5]: < 10 µg/mL; logD [6]: 2.18
2 |  | CC(C)c1cccc(C(C)C)c1NC(=O)NCC1(c2ccc(N(C)C)cc2)CCCC1.Cl [NEVANIMIBE HYDROCHLORIDE] | -77 | 16 | -29 | 235 | 84 | 252 | 235 | 167 | 15 | -32 | -22 | 32 | -72 | -23 | -20 | 44 | 251 | 222 | -20 | Non-HDL-C (Rattus norvegicus [20]): 56; Change non HDL-C (Rattus norvegicus [21]): -80%; TC (Rattus norvegicus [23]): 91; solubility [25]: 6400 µg/mL; Change TC (Rattus norvegicus [26]): -69%; HDL-C (Rattus norvegicus [27]): 36; solubility [30]: 1330 µg/mL; solubility [31]: < 50 µg/mL; TC (Rattus norvegicus [34]): 115; Change TC (Rattus norvegicus [35]): -64%; Change HDL -C (Rattus norvegicus [36]): 38%; Non-HDL-C (Rattus norvegicus [37]): 206; Change HDL -C (Rattus norvegicus [38]): 177%; HDL-C (Rattus norvegicus [39]): 17; HDL-C (Rattus norvegicus [40]): 31
3 | 5.28 | CC(C)c1cccc(C(C)C)c1NC(=O)NCC1(c2cccc(CN3CCN(C)CC3)c2)CCCC1 | -21 | 12 | -33 | 313 | 135 | 325 | 227 | 60 | 15 | -36 | 3 | 27 | -55 | -25 | -24 | 2 | 239 | 209 | 3 | Delta TC (Rattus norvegicus [41]): -66%; TC (Rattus norvegicus [34]): 154; Change TC (Rattus norvegicus [35]): -51%; Change HDL -C (Rattus norvegicus [36]): 8%; Non-HDL-C (Rattus norvegicus [37]): 195; IC50 [42]: 16 nM; HDL-C (Rattus norvegicus [39]): 12; HDL-C (Rattus norvegicus [40]): 19
